One may read the EC50 as the concentration at which the effect is half-maximal. A low value points to higher potency in that assay. One may read the IC50 as the concentration that inhibits the measured activity by half. Read a high IC50 as a need for much substance.

The source of these data is ChEMBL document CHEMBL1125486, “Inhibitors of blood platelet cAMP phosphodiesterase. 3. 1,3-Dihydro-2H-imidazo[4,5-b]quinolin-2-one derivatives with enhanced aqueous solubility” (J Med Chem, 1992).

≈ marks a conversion by molar mass, not a printed value. A value given as a limit tells only on which side of the number the result lay.

The species entered for one series is Homo sapiens. As to the kind of experiment: Inhibition of ADP-induced aggregation of human platelets. The series is classed as functional.
Series [1] in a line: Aqueous solubility. The settings on record: water; read-out: S. Type of series: physicochemical. The procedure, abridged:
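Water (0.5 mL) added to 10 mg compound at room temperature, diluted up to […] unless dissolution occurred.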

In series [2] the target is T1, Phosphodiesterase 3 (Homo sapiens, UniProt Q14432+Q13370). Kind of series: Inhibition of human platelet c-AMP phosphodiesterase PDE 3.
The target in series [3] is T1, Phosphodiesterase 3. Kind of series: Inhibition of human platelet cAMP phosphodiesterase PDE 3. The procedure, abridged:
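Human platelet cAMP PDE enzyme preparation; IC50 read from plots of cAMP hydrolysis against compound concentration; mean of duplicate determinations; BMY 20844 positive control.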

Compound `Oc1nc2cc3cc(N4CCN(c5ccccc5)CC4)ccc3[nH]c-2n1` registered an EC50 in the series filed under Homo sapiens of 8060 nM. The solubility in series [1] was under 10000 µg/mL. The same compound showed an IC50 on Phosphodiesterase 3 [2] of 5000 nM.
`CCC(CC)CN1CCN(C(=O)CCCOc2ccc3[nH]c4nc(O)nc-4cc3c2)CC1` gave an EC50 in the series listed under Homo sapiens of 430 nM. In addition, the solubility in series [1] was over 10000 µg/mL. In addition, on Phosphodiesterase 3 [2], the IC50 was found to be 1 nM.
In the same order, the values of `O=C(CCCOc1ccc2[nH]c3nc(O)nc-3cc2c1)N1CCN(Cc2cccc(C(F)(F)F)c2)CC1` are 920 nM, 2000 µg/mL (≈ 3.89 mM) and 9 nM.
With `O=C1CN2Cc3cc(OCCCC(=O)N4CCN(CC5CCCCC5)CC4)ccc3N=C2N1`, in the series listed under Homo sapiens, the EC50 worked out at 7230 nM. In addition, the solubility in series [1] was over 5000 µg/mL. Also, the IC50 against Phosphodiesterase 3 [2] is given as 6 nM.
`O=C1CN2Cc3cc(OCCCC(=O)N4CCN(Cc5ccccc5)CC4)ccc3N=C2N1` returned an EC50 in the series filed under Homo sapiens of 4150 nM. For the same compound, in series [1], the solubility was over 5000 µg/mL. Also, the IC50 on Phosphodiesterase 3 [2] is given as 8 nM.
In the same order, the values of `COc1ccc(CN2CCN(C(=O)CCCOc3ccc4[nH]c5nc(O)nc-5cc4c3)CC2)cc1` are 520 nM, over 10000 µg/mL and 3 nM.
The matching figures for `CC(C)(C)OC(=O)N1CCN(C(=O)CCCOc2ccc3[nH]c4nc(O)nc-4cc3c2)CC1`: 270 nM, under 10000 µg/mL and 0.3 nM.
The matching figures for `O=C(CCCOc1ccc2[nH]c3nc(O)nc-3cc2c1)NCCN1CCCCC1`: 4500 nM, over 20000 µg/mL and 4 nM.
In the series listed under Homo sapiens, `COc1ccc(C(=O)N2CCN(c3ccc4[nH]c5nc(O)nc-5cc4c3)CC2)cc1OC` gave an EC50 of 37900 nM. Besides, the solubility in series [1] was under 10000 µg/mL.
`O=C(CCCOc1ccc2[nH]c3nc(O)nc-3cc2c1)N1CCN(CCC2CCCCC2)CC1` came in with an EC50 in the series listed under Homo sapiens of 54 nM. The solubility in series [1] is under 10000 µg/mL. The compound also gave a half-maximal inhibitory concentration (IC50) against Phosphodiesterase 3 [2] of 0.2 nM.
The matching figures for `Oc1nc2cc3cc(N4CCOCC4)ccc3[nH]c-2n1`: 250 nM, under 10000 µg/mL and 20 nM.
As to `Oc1nc2cc3cc(N4CCCC4)ccc3[nH]c-2n1`, the EC50 in the series filed under Homo sapiens came to 2030 nM. Moreover, in series [1], the solubility was under 10000 µg/mL.
On to `O=C(CCCOc1ccc2[nH]c3nc(O)nc-3cc2c1)N1CCN(c2ncccn2)CC1`, for which the EC50 in the series listed under Homo sapiens is 1220 nM. In addition, the solubility in series [1] is over 10000 µg/mL. The same compound gave a half-maximal inhibitory concentration (IC50) on Phosphodiesterase 3 [2] of 7 nM.
The matching figures for `O=C(CCCOc1ccc2[nH]c3nc(O)nc-3cc2c1)N1CCN(CC2CCCCO2)CC1` (stereo unspecified): 2020 nM, over 10000 µg/mL and 0.7 nM.
In the same order, the values of `CCCC(CCC)CN1CCN(C(=O)CCCOc2ccc3[nH]c4nc(O)nc-4cc3c2)CC1` are 680 nM, under 10000 µg/mL and 0.4 nM.
In the same order, the values of `O=C(CCCOc1ccc2[nH]c3nc(O)nc-3cc2c1)N1CCN(Cc2ccsc2)CC1` are 380 nM, over 10000 µg/mL and 0.7 nM.
`O=C(CCCOc1ccc2[nH]c3nc(O)nc-3cc2c1)N1CCN(Cc2ccc(Cl)cc2)CC1` registered a 50% effective concentration (EC50) in the series filed under Homo sapiens of 170 nM. The solubility in series [1] is under 10000 µg/mL. Further, the IC50 on Phosphodiesterase 3 [2] was determined as 2 nM.
In the same order, the values of `O=C(CCCOc1ccc2[nH]c3nc(O)nc-3cc2c1)NC1CCN(Cc2ccccc2)CC1` are 3700 nM, over 20000 µg/mL and 0.7 nM.
In the same order, the values of `O=C(O)C1CCN(c2ccc3[nH]c4nc(O)nc-4cc3c2)CC1` are 30200 nM, under 10000 µg/mL and 20 nM.
In the series filed under Homo sapiens, `O=C(CCCCOc1ccc2[nH]c3nc(O)nc-3cc2c1)N1CCN(Cc2ccccc2)CC1` gave an EC50 of 47 nM. For the same compound, the solubility in series [1] was over 10000 µg/mL. This compound showed an IC50 against Phosphodiesterase 3 [2] of 0.08 nM.
The matching figures for `Cn1c(O)nc2nc3ccc(OCCCC(=O)N4CCN(CC5CCCCC5)CC4)cc3cc21`: over 58100 nM, over 10000 µg/mL and 80 nM.
In the series listed under Homo sapiens, `COC(=O)C1CCN(c2ccc3[nH]c4nc(O)nc-4cc3c2)CC1` showed an EC50 of 280 nM. In addition, the solubility in series [1] is under 10000 µg/mL.
In turn, `CCOC(=O)N1CCN(c2ccc3[nH]c4nc(O)nc-4cc3c2)CC1` showed an EC50 in the series filed under Homo sapiens of 3520 nM. Moreover, the solubility in series [1] was under 10000 µg/mL. Further, the IC50 against Phosphodiesterase 3 [2] was 700 nM.
For the compound `CN(C(=O)C1CCN(c2ccc3[nH]c4nc(O)nc-4cc3c2)CC1)C1CCCCC1`, the EC50 in the series filed under Homo sapiens is over 37000 nM. The solubility in series [1] is under 10000 µg/mL.
In the case of `CCOC(=O)CN1CCN(C(=O)CCCOc2ccc3[nH]c4nc(O)nc-4cc3c2)CC1`, the EC50 in the series filed under Homo sapiens turned out to be 2440 nM. In series [1], the solubility was over 10000 µg/mL. On Phosphodiesterase 3 [2], the concentration for half-maximal inhibition (IC50) was 2 nM.
In the same order, the values of `O=C(CCCOc1ccc2[nH]c3nc(O)nc-3cc2c1)N1CCN(c2ccccn2)CC1` are 670 nM, over 10000 µg/mL and 5 nM.
Take `CC(C)CN1CCN(C(=O)CCCOc2ccc3[nH]c4nc(O)nc-4cc3c2)CC1`: in the series listed under Homo sapiens, the EC50 was found to be 2430 nM. Moreover, the solubility in series [1] is over 10000 µg/mL. For the same compound, on Phosphodiesterase 3 [2], the 50% inhibitory concentration (IC50) is 1 nM.
The matching figures for `COCCN1CCN(C(=O)CCCOc2ccc3[nH]c4nc(O)nc-4cc3c2)CC1`: 20800 nM, over 10000 µg/mL and 7 nM.
The matching figures for `O=C(CCCOc1ccc2[nH]c3nc(O)nc-3cc2c1)N1CCN(C(c2ccccc2)c2ccccc2)CC1`: 62 nM, under 10000 µg/mL and 3 nM.
Compound `CN(CCc1ccccn1)C(=O)CCCOc1ccc2[nH]c3nc(O)nc-3cc2c1` gave an EC50 in the series filed under Homo sapiens of 12400 nM. In series [1], the solubility was over 10000 µg/mL. At Phosphodiesterase 3 [2], this compound displayed an IC50 of 4.5 nM.
`O=C(CCCOc1ccc2[nH]c3nc(O)nc-3cc2c1)N1CCN(Cc2ccc(F)cc2)CC1` displayed an EC50 in the series filed under Homo sapiens of 530 nM. The solubility in series [1] is over 10000 µg/mL. Besides, the IC50 at Phosphodiesterase 3 [2] is reported as 2 nM.
In the same order, the values of `O=C(CCCOc1ccc2[nH]c3nc(O)nc-3cc2c1)N1CCN(C(c2ccc(F)cc2)c2ccc(F)cc2)CC1` are 130 nM, under 10000 µg/mL and 0.3 nM.
In the same order, the values of `O=C(c1ccccc1)N1CCN(c2ccc3[nH]c4nc(O)nc-4cc3c2)CC1` are 6820 nM, under 10000 µg/mL and 600 nM.
In the same order, the values of `O=C(CCCOc1ccc2[nH]c3nc(O)nc-3cc2c1)N1CCN(Cc2cccs2)CC1` are 380 nM, over 10000 µg/mL and 0.7 nM.
As to `O=C(CCCOc1ccc2[nH]c3nc(O)nc-3cc2c1)N1CCN(CC2CCCCCC2)CC1`, a half-maximal response in the series filed under Homo sapiens (EC50) required 290 nM. Further, the solubility in series [1] was under 10000 µg/mL. Further, the IC50 at Phosphodiesterase 3 [2] was 0.2 nM.
In the series listed under Homo sapiens, `CN1CCN(C(=O)CCCOc2ccc3[nH]c4nc(O)nc-4cc3c2)CC1` showed an EC50 of 8900 nM. Further, in series [1], the solubility is over 20000 µg/mL. For the same compound, the IC50 against Phosphodiesterase 3 [2] amounted to 7 nM.
As to `O=C(CCCOc1ccc2[nH]c3nc(O)nc-3cc2c1)N1CCN(Cc2ccc3c(c2)OCO3)CC1`, it took 330 nM to reach a half-maximal effect in the series listed under Homo sapiens (EC50). The solubility in series [1] stood at 10000 µg/mL (≈ 20.4 mM). Further, the IC50 on Phosphodiesterase 3 [2] is 0.9 nM.
The compound `O=C(CCCOc1ccc2[nH]c3nc(O)nc-3cc2c1)N1CCN(c2cccc(C(F)(F)F)c2)CC1` had an EC50 in the series listed under Homo sapiens of 720 nM. Further, the solubility in series [1] is under 10000 µg/mL. On Phosphodiesterase 3 [2], this compound displayed an IC50 of 0.6 nM.
In the same order, the values of `O=C(CCCOc1ccc2[nH]c3nc(O)nc-3cc2c1)N1CCN(C2CCCCCC2)CC1` are 750 nM, over 10000 µg/mL and 0.9 nM.
`O=C(CCCOc1ccc2[nH]c3nc(O)nc-3cc2c1)N1CCN(Cc2ccc(C(F)(F)F)cc2)CC1` gave an EC50 in the series filed under Homo sapiens of 2110 nM. Moreover, the solubility in series [1] is under 10000 µg/mL. The IC50 against Phosphodiesterase 3 [2] was found to be 0.4 nM.
The matching figures for `O=C(CCCOc1ccc2[nH]c3nc(O)nc-3cc2c1)N1CCN(CCc2ccccc2C(F)(F)F)CC1`: 110 nM, under 10000 µg/mL and 0.3 nM.
In the series listed under Homo sapiens, `O=C(CCCCCOc1ccc2[nH]c3nc(O)nc-3cc2c1)N1CCN(CC2CCCCC2)CC1` gave an EC50 of 710 nM. For the same compound, in series [1], the solubility is over 10000 µg/mL. Besides, the IC50 at Phosphodiesterase 3 [2] is reported as 0.6 nM.
In the series listed under Homo sapiens, `CCN(CC)c1ccc2[nH]c3nc(O)nc-3cc2c1` yielded an EC50 of 1420 nM. This compound displayed an IC50 on Phosphodiesterase 3 [3] of 70 nM. Further, the solubility in series [1] was over 10000 µg/mL.
For `O=C(CCCOc1ccc2[nH]c3nc(O)nc-3cc2c1)N1CCNCC1`, in the series listed under Homo sapiens, the EC50 stood at 53700 nM. Besides, in series [1], the solubility was over 10000 µg/mL. Further, the IC50 against Phosphodiesterase 3 [2] is listed as 40 nM.
In the same order, the values of `O=C(CCCOc1ccc2[nH]c3nc(O)nc-3cc2c1)N1CCN(CC2CCCC2)CC1` are 1300 nM, over 10000 µg/mL and 0.5 nM.
The compound `O=C(CCCOc1ccc2[nH]c3nc(O)nc-3cc2c1)N1CCC(N2CCCCC2)CC1` showed an EC50 in the series listed under Homo sapiens of 11400 nM. The solubility in series [1] was over 10000 µg/mL. On Phosphodiesterase 3 [2], this compound yielded an IC50 of 5 nM.
In the same order, the values of `Cn1c(O)nc2nc3ccc(OCCCC(=O)N4CCN(Cc5ccccc5)CC4)cc3cc21` are over 59100 nM, over 10000 µg/mL and 30 nM.
The matching figures for `O=C(CCCOc1ccc2[nH]c3nc(O)nc-3cc2c1)N1CCN(c2ccccc2)CC1`: 50 nM, under 10000 µg/mL and 2 nM.
`O=C(CCCOc1ccc2[nH]c3nc(O)nc-3cc2c1)NC1CN2CCC1CC2` (stereo unspecified) showed an EC50 in the series filed under Homo sapiens of 12400 nM. For the same compound, in series [1], the solubility is over 10000 µg/mL. Also, the IC50 against Phosphodiesterase 3 [2] is given as 40 nM.
Turning to `O=C(CCCOc1ccc2[nH]c3nc(O)nc-3cc2c1)N1CCN(CCc2ccccc2)CC1`, the EC50 in the series filed under Homo sapiens came out at 190 nM. The solubility in series [1] was under 10000 µg/mL. On Phosphodiesterase 3 [2], the concentration for half-maximal inhibition (IC50) is 2 nM.
